The source made the active and inactive calls. The rule behind the calls is not given here.
Assays:
L02 = test: Antiproliferative activity against human HL7702 cells assessed as reduction in cell viability after 48 hrs by MTT assay; type: functional, cell-based; conditions: L02, 48 h
Method in brief: (§1)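 Cells grown at 37 °C, 5% CO2; HeLa, HepG2, H8, HL7702 in RPMI 1640 + 10% fetal calf serum, others in high-glucose DMEM + 10% fetal calf serum. Log-phase cells seeded at 4000-12000/well by doubling time. Attached cells were given 10-fold dilutions, 100 µM to 10 nM (DMSO 0.1% v/v), for 48 h. MTT (2 mg/mL) 4 h, formazan in DMSO, A492. IC50 from triplicate means.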

HepG2 = test: Antiproliferative activity against human HepG2 cells assessed as reduction in cell viability after 48 hrs by MTT assay; type: functional, cell-based; conditions: HepG2, 48 h; method in brief: as §1
Tubulin (Sus scrofa) [1] = molecular target: T1, Tubulin (Sus scrofa) (UniProt P02554+P02550); test: Inhibition of porcine tubulin assembly assessed as tubulin growth inhibition incubated for 30 min by fluorometric analysis; type: protein assay
T1 sequence (P02550 whole entry, looked up): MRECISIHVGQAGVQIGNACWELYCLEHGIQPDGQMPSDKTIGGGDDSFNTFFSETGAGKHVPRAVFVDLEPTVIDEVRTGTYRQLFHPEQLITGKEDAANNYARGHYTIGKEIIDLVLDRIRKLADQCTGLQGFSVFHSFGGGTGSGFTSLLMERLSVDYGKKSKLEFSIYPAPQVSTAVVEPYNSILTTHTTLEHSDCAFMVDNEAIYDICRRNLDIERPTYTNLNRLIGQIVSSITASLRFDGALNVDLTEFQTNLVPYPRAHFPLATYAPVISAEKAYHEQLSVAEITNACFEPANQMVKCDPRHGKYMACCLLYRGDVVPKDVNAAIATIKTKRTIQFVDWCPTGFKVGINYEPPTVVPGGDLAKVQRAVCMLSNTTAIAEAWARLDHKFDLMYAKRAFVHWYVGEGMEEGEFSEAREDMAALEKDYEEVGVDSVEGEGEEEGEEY
T1 sequence (P02554 whole entry, looked up): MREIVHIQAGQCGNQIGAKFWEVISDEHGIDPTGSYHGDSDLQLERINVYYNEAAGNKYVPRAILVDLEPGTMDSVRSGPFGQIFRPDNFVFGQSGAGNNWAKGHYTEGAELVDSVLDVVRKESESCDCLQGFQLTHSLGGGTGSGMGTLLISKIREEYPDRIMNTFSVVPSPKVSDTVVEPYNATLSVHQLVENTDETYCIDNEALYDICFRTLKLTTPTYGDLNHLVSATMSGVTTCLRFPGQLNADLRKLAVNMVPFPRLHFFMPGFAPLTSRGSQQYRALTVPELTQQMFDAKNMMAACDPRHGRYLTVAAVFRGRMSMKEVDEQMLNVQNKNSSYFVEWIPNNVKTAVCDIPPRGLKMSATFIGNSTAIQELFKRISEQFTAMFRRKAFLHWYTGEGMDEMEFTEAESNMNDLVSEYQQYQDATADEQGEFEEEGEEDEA
Method in brief: (§2)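 This was a centrifugation assay of tubulin assembly. Tubulin was held at 4 °C with 0.9 mM GTP and 6 mM MgCl2, and aggregates were removed at 90000 g for 10 min at 4 °C. Ligands at 0.05–2 µM (1% DMSO) were incubated for 30 min at 37 °C. Supernatants and pellets were diluted 1:5, and tubulin was read fluorometrically (ex 280, em 323) against standards. The 50% inhibitory concentration came from inhibition curves, as the mean of three experiments.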

HeLa = test: Antiproliferative activity against human HeLa cells assessed as reduction in cell viability after 48 hrs by MTT assay; type: functional, cell-based; method in brief: as §1
[2] = Antiproliferative activity against human H8 cells assessed as reduction in cell viability after 48 hrs by MTT assay; type: functional, cell-based; method in brief: as §1
A549 = test: Antiproliferative activity against human A549 cells assessed as reduction in cell viability after 48 hrs by MTT assay; type: functional, cell-based; conditions: A549, 48 h; method in brief: as §1
MRC5 = test: Antiproliferative activity against human MRC5 cells assessed as reduction in cell viability after 48 hrs by MTT assay; type: functional, cell-based; conditions: MRC5, 48 h; method in brief: as §1
MCF7 [3] = test: Antiproliferative activity against human MCF7 cells assessed as reduction in cell viability after 48 hrs by MTT assay; type: functional, cell-based; conditions: MCF7, 48 h; method in brief: as §1
HMEC = test: Antiproliferative activity against human HMEC cells assessed as reduction in cell viability after 48 hrs by MTT assay; type: functional, cell-based; method in brief: as §1
MCF7 [4] = test: Cell cycle arrest in human MCF7 cells assessed as accumulation of cells at G2/M phase at 100 nM after 24 hrs by propidium iodide double staining based flow cytometric analysis; type: functional
Method in brief: (§3)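 Log-phase cells seeded in 6-well plates and, once adhered, treated at 10-1000 nM; incubated in cycles of 6 h on/6 h off up to 48 h. Washed in cold PBS, fixed in 70% ethanol at -20 °C for at least 2 days. Stained with PI (50 µg/mL) 30 min on ice in the dark. 10,000 events on FL2-A vs FL2-W; G1/S/G2/M from DNA modelling. At least three repeats.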

MCF7 [5] = test: Cell cycle arrest in human MCF7 cells assessed as accumulation of cells at G2/M phase at 250 to 500 nM after 24 hrs by propidium iodide double staining based flow cytometric analysis; type: functional; method in brief: as §3
MCF7 [6] = test: Induction of apoptosis in human MCF7 cells at 250 nM after 48 hrs by Annexin V-FITC/propidium iodide staining-based flow cytometric analysis relative to control (reference value: 11.6%); type: functional
Method in brief: (§4)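 MCF7 cells were seeded in 6-well plates and exposed after adhering to graded concentrations for 48 h, in cycles of 6 h on and 6 h off. They were then stained with annexin V (1 µg/mL) and PI (0.5 µg/mL) in Ca2+-enriched binding buffer for 15 min in the dark at room temperature. Flow cytometry recorded 10,000 events, FL1 versus FL2. Apoptosis was taken as early plus late stage, with at least 3 repeats.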

MCF7 [7] = test: Induction of apoptosis in human MCF7 cells at 10 nM after 48 hrs by Annexin V-FITC/propidium iodide staining-based flow cytometric analysis relative to control (reference value: 11.6%); type: functional; method in brief: as §4
MCF7 [8] = test: Induction of apoptosis in human MCF7 cells at 50 nM after 48 hrs by Annexin V-FITC/propidium iodide staining-based flow cytometric analysis relative to control (reference value: 11.6%); type: functional; method in brief: as §4
MCF7 [9] = test: Induction of apoptosis in human MCF7 cells at 100 nM after 48 hrs by Annexin V-FITC/propidium iodide staining-based flow cytometric analysis relative to control (reference value: 11.6%); type: functional; method in brief: as §4
MCF7 [10] = test: Induction of apoptosis in human MCF7 cells at 500 nM after 48 hrs by Annexin V-FITC/propidium iodide staining-based flow cytometric analysis relative to control (reference value: 11.6%); type: functional; method in brief: as §4
Tubulin = test: Binding affinity to tubulin (unknown origin) assessed as dissociation constant by SPR analysis; type: protein-complex assay, Homo sapiens
Method in brief: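 Tubulin immobilised to about 800 mDeg. Injected at 60 µL/min for 300 s; PBS with 0.5% DMSO as running buffer. Measured at 25 °C, with dilution-corrected peak areas.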

Tubulin (Homo sapiens) [11] = molecular target: T2, Tubulin (Homo sapiens) (UniProt P68371+Q9H4B7+P0DPH7+P68366+Q13509+Q71U36+P04350+Q3ZCM7+P07437+P68363+Q9BQE3+Q6PEY2+Q13885+Q9BVA1+Q9BUF5); test: Ratio of Kd for PTOX to Kd for test compound for tubulin (unknown origin) by surface plasmon resonance analysis; type: protein-complex assay
Method in brief: (§5)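 SPR binding to immobilised tubulin (up to 800 mDeg) was measured at 25 °C. Compounds were diluted two-fold from 80 to 2.5 µM in PBS with 0.5% DMSO. They were injected at 60 µL/min for 300 s, with PBS containing 0.5% DMSO as running buffer. Kd values came from the titration data.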

Tubulin (Homo sapiens) [12] = molecular target: T2, Tubulin (Homo sapiens); test: Ratio of Kd for colchicine to Kd for test compound for tubulin (unknown origin) by surface plasmon resonance analysis; type: protein-complex assay; method in brief: as §5
Tubulin (Sus scrofa) [13] = molecular target: T1, Tubulin (Sus scrofa); test: Inhibition of porcine tubulin assembly assessed as tubulin growth inhibition at 2 uM incubated for 30 min by fluorometric analysis; type: protein assay; method in brief: as §2
Tubulin (Homo sapiens) [14] = molecular target: T2, Tubulin (Homo sapiens); test: Inhibition of tubulin polymerization in human HeLa cells assessed as contracted and rounded cells with disordered abnormal spindles and chromosomal misalignment at 500 nM after 24 hrs by immunofluorescence based confocal microscopy; type: cell-based
Method in brief: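 HeLa cells on glass coverslips were treated for 24 h at 25, 250 or 500 nM. They were fixed in 4% paraformaldehyde for 1 h and permeabilised with 0.2% Triton X-100 for 20 min. Cells were imaged by fluorescence and confocal microscopy.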

MCF7 [15] = test: Antitumor activity against human MCF7 cells xenografted in BALB/c nude mouse assessed as inhibition of tumor growth at 40 mg/kg administered for a week; type: functional
Method in brief: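 Male BALB/c nude mice, 4 weeks old, 15-20 g. Log-phase MCF-7 cells in DMEM, 0.1 mL of 1×10^6 cells/mL, injected subcutaneously into the hind leg. Calipers twice weekly; at about 90 mm3, groups of 5. Vehicle was isotonic saline plus 0.005% DMSO. Injected at 40 mg/kg for a week; tumour volume recorded daily.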

[16] = Binding affinity to alpha/beta tubulin complex (unknown origin); set-up: species or system Homo sapiens
Method in brief: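 SPR assay: tubulin immobilized up to 800 mDeg (response units). Ligands were diluted two-fold from 80 µM to 2.5 µM in PBS with 0.5% (v/v) DMSO and injected at 60 µL/min for 300 s. Running buffer was PBS with 0.5% DMSO, at 25°C.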

With `COc1cc([C@@H]2c3cc4c(cc3[C@@H](Nc3ccc5cc[nH]c5c3)[C@H]3COC(=O)[C@H]23)OCO4)cc(OC)c1OC` as the compound, how does the IC50 (L02) read?
The IC50 was 94.6 µM.

What about the IC50 (HepG2) of the same compound?
The IC50 was 100 nM.

And the GI50 (Tubulin (Sus scrofa) [1])?
Its GI50 is < 100 nM.

And the IC50 (HeLa)?
Its IC50 is 80 nM.

And the IC50 [2]?
The IC50 was 84.5 µM.

What about the IC50 (A549) of the same compound?
Its IC50 is 80 nM.

And the IC50 (MRC5)?
Its IC50 is 69.1 µM.

What about the IC50 (MCF7 [3]) of the same compound?
The IC50 was 70 nM.

And the IC50 (HMEC)?
Its IC50 is 61.6 µM.

What about the Activity (MCF7 [4]) of the same compound?
Its Activity is 50%.

And the Activity (MCF7 [5])?
Its Activity is 90%.

And the Activity (MCF7 [6])?
The Activity was 92.4 - 93%.

And the Activity (MCF7 [7])?
Its Activity is 10.5%.

What about the Activity (MCF7 [8]) of the same compound?
The Activity was 20.1%.

And the Activity (MCF7 [9])?
Its Activity is 93.5%.

And the Activity (MCF7 [10])?
Its Activity is 94.9%.

And the Kd (Tubulin)?
The Kd was 8.1 µM.

What about the Ratio (Tubulin (Homo sapiens) [11]) of the same compound?
Its Ratio is 2.7.

And the Ratio (Tubulin (Homo sapiens) [12])?
Its Ratio is 2.2.

What about the inhibition (Tubulin (Sus scrofa) [13]) of the same compound?
Its inhibition is 88%.

And the inhibition (Tubulin (Homo sapiens) [14])?
Its inhibition is “Active”.

And the inhibition in vivo at 40 mg/kg (MCF7 [15])?
Its inhibition in vivo at 40 mg/kg is 89.6%.

And the Ki [16]?
Its Ki is 10 nM.

Reference: ChEMBL document CHEMBL4346667 (Eur J Med Chem, 2019)
